Screens (PubChem)
Hits are enriched below; roughly 1.9% of the tested compounds scored in any of these assays.
DSG3 Ab inh – blocks pemphigus antibody binding to human desmoglein-3. AID 588358. 310,000 compounds, 0.48% hits. DSG3-coupled beads, scFv-anti-DSG3-GFP binding, flow cytometry; active compounds read low. binding (percent of control), % at 10 µM;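 active = binding more than 3 SD below its plate's average and above zero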;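 also: hits lower antibody fragment binding to DSG3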
NadD inh – NadD (S. aureus) enzyme inhibition | purified NadD enzyme, colorimetric absorbance read-out | 360,000 compounds, 0.78% hits | AID 602399 | inhibition, % at 20 µM; in the data active = inhibition above about 26%
Rce1 inh – inhibitors of yeast Ras-converting enzyme. Q03530. yeast membranes, quenched prenylated peptide cleavage fluorescence. calls only. 290,000 compounds, 0.27% hits;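 active = fall in fluorescence gain of 50% or more versus controls, with final raw signal at or below 3038400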;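 also: plate controls were neutral control wells for no effect and wells lacking membranes for full effect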
Target sequence (Q03530 whole entry, looked up): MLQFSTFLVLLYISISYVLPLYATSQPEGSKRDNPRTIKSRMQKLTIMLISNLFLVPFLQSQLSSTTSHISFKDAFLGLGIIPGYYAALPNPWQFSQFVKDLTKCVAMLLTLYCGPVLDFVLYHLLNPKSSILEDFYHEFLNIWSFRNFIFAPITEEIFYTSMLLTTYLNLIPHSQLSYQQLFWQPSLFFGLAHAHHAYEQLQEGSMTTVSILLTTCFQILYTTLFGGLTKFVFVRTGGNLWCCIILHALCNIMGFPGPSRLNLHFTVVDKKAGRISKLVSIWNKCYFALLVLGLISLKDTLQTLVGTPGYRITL
core dimer inh – blocks dimerization of HCV core protein | TR-FRET GST/Flag-core106 dimerization, 1536-well | inhibition, % at 5 µM | 300,000 compounds, 0.33% hits;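 active = inhibition above the mean of all tested compounds plus 3 SD, set per screening campaign, cut at about 45% in these data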
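Material: Tagged HCV core106 pair (GST and Flag) | Amount: GST-core106 13.5 nM, Flag-core106 17 nM | Medium: KF-containing HEPES buffer, pH 7.45, DTT, CHAPS, BSA | Reagent: Eu donor and XL665 acceptor anti-tag antibodies | Schedule: 4 h at 22.5 °C | Technique: Time-resolved FRET, ex 340 nm, em 617 and 671 nm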
Tb MetRS inh – Trypanosoma brucei MetRS inhibition; 360,000 compounds, 0.4% hits; inhibition, % at 11.9 µM; purified T. brucei MetRS, ATP depletion, Kinase-Glo luminescence;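 active = inhibition above a per-plate cutoff of the control wells' mean inhibition plus 3 SD, cut at about 5.5% in these data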;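 also: 0% = DMSO wells median and 100% = median of wells with control inhibitor compound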
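Measured by: Kinase-Glo luciferase luminescence reporting remaining unconsumed ATP. Material: purified T. brucei MetRS enzyme. Doses: 11.9 µM compound single dose, 0.9% DMSO. Medium: HEPES buffer containing pyrophosphatase, BSA, spermine, DTT. Times: 15 min preincubation, 2 h reaction, all 25 °C. Reagent: methionine, ATP and bulk E. coli tRNA.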
Tb MetRS conf – confirmation of Trypanosoma brucei MetRS inhibitors. shares compounds with Tb MetRS inh. T. brucei MetRS enzyme, luminescence (ATP depletion). inhibition, % at 11.9 µM. 1,400 compounds, 93% hits; in the data active = inhibition above about 7%
Jurkat tox – kills Jurkat cells in T. brucei MetRS counterscreen; shares compounds with Tb MetRS inh; Jurkat cells viability, ATP luminescence; inhibition, % at 8.3 µM; 1,400 compounds, 12% hits; in the data active = inhibition above about 15%;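 also: 0% = vehicle and 100% = reference inhibitor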
Tb MetRS inh FP – T. brucei MetRS inhibition, orthogonal assay | shares compounds with Tb MetRS inh | purified T. brucei MetRS, fluorescence polarization | inhibition, % at 11.9 µM | 1,400 compounds, 44% hits; in the data active = inhibition above about 17%;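 also: 0% = vehicle wells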
An asterisk follows results filed as active; i = inactive; · = no result given.

SMILES | DSG3 Ab inh | NadD inh | Rce1 inh | core dimer inh | Tb MetRS inh | Tb MetRS conf | Jurkat tox | Tb MetRS inh FP
C=C1C(=O)C=C2CN(C(=O)c3ccccc3)[C@@](Cc3ccc(F)cc3)(C(=O)OC)[C@@H]12 | 94 | 8 | i | 13 | 0 | · | · | ·
CCCCn1c(-c2cccnc2)nc2cc3[nH]c(=O)c(C(C)C)nc3cc21 | 99 | 8 | i | 8 | 0 | · | · | ·
O=C(N1CCOCC1)N1c2ccccc2CC(N2CCOCC2)c2ccccc21 (configuration not stated) | 93 | -3 | · | 0 | -1 | · | · | ·
CC(C)[C@H](NC(=O)OCc1ccccc1)C(=O)OCC(=O)c1ccccc1 | 104 | -6 | · | · | 0 | · | · | ·
N#Cc1ccc(CSc2nnc(Nc3ccccc3)s2)cc1 | · | -2 | i | 22 | 52* | 64* | -1 | 39*
O=C(c1c[nH]c2ccccc12)C(Cl)c1ccccc1 (configuration not stated) | 97 | -11 | i | 2 | 25* | 45* | 45* | 23*
O=S(=O)(c1cc(Cl)ccc1Cl)n1ccnc1 | 97 | -5 | · | · | -1 | · | · | ·
CSC[C@H]1CN(c2ccccc2)C(=O)[C@@H]1CC(=O)Nc1ccc(Br)cc1 | · | 4 | · | · | 21* | 36* | 2 | 11
Cc1cc(=O)[nH]c(SCc2nnc(-c3ccccc3)o2)n1 | 96 | -4 | i | -6 | 0 | · | · | ·
O=C(NCc1cc(Br)cc(Br)c1OC(=O)c1ccccc1[N+](=O)[O-])c1ccccc1 | · | 14 | i | 17 | 23* | 28* | 14 | 20*
COc1cc(CNCCN2CCOCC2)ccc1OCc1ccc(Cl)cc1Cl | 103 | -9 | i | -5 | 7.0* | 15* | 17* | 8
CC(=O)N(C)C1(c2nnnn2CCOC(=O)Nc2ccc(Cl)cc2)CCCCC1 | 115 | -1 | i | -5 | -1 | · | · | ·
N#Cc1ccccc1NC(=O)C1SC(=Nc2ccccc2)C(C(=O)Nc2ccc(Cl)cc2)=C1N (configuration not stated) | 108 | 26 | i | 11 | 0 | · | · | ·
Nc1nnc(CC(=O)N/N=C/c2ccc(-c3ccc(Cl)cc3Cl)o2)s1 | 77 | 6 | i | 15 | 11* | 3 | 4 | 5
Nc1nnc(CC(=O)N/N=C/c2ccc(-c3ccccc3)o2)s1 | 88 | -2 | i | 1 | 8.1* | 5 | 1 | 9
CS(=O)(=O)N(CC(=O)Nc1ccc2c(c1)OCO2)Cc1ccc(Cl)cc1 | · | -6 | i | 14 | 14* | 23* | 3 | 8
COCCCNCCCCOc1ccc(Br)cc1Cl | 94 | -7 | i | -4 | 4 | · | · | ·
COc1ccc(Nc2nc(C(=O)NCc3ccco3)cs2)cc1 | 99 | 0 | i | -5 | -1 | · | · | ·
COc1ccc(/C=N/NC(=O)c2cccc([N+](=O)[O-])c2)cc1OC | 103 | 1 | i | 1 | 0 | · | · | ·
C=CCn1c(NCc2cc(Cl)ccc2O)nc2ccccc21 | 113 | -3 | i | -1 | 13* | 25* | 0 | 9
CCOC(=O)c1ccc(COc2ccc(C(C)C)cc2)o1 | 116 | -3 | i | 11 | 0 | · | · | ·
COc1ccc(S(=O)(=O)Nc2nnc(C)s2)cc1 | 98 | -1 | i | 2 | 0 | · | · | ·
O=C(CN1C(=O)/C(=C2/SC(=S)N(CCS(=O)(=O)O)C2=O)c2ccccc21)Nc1cccc(C(F)(F)F)c1 | 82* | 34* | · | · | 42* | 14* | 5 | 2
Cc1ccc2[nH]c3c(c2c1)CCc1cn[nH]c1-3 | 109 | 3 | i | -29 | 22* | 12* | 2 | 47*
CCC(C)n1cnc2c(c1=O)c1nc3ccccc3nc1n2Cc1ccc2c(c1)OCO2 (configuration not stated) | · | · | i | · | · | · | · | ·
CN(CCC(=O)Nc1ccc(Cl)cc1)Cc1ccccc1 | 118 | -9 | i | 10 | 14* | 31* | 8 | 15
CC(CNC(=S)Nc1cc(F)cc(F)c1)CSc1ccc(Cl)cc1 (configuration not stated) | 98 | -8 | i | -2 | 13* | 25* | 2 | 27*
